The results in this text go back to ChEMBL document CHEMBL1123330, “Synthesis and antitumor activities of unsymmetrically substituted 1,4-bis[(aminoalkyl)amino]anthracene-9,10-diones and related systems” (1986).

The test concerns L1210. Put plainly: In vitro inhibition of L1210 cell growth. Format: functional. The following applies: Mus musculus, read-out: ID50 (the source's name). The procedure, abridged: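 Murine L1210 leukemia cells grown in suspension in McCoy's 5A with 10% horse serum, glutamine, penicillin, streptomycin; 37 °C, 10% CO2. Compound in Me2SO added to 10^5 cells/tube to final 0.01, 0.1 and 10 μg/mL; 7 h continuous exposure.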

Values after ≈ are worked out from the molar mass of the structure shown.

As to `COc1ccc(NCCNC(C)=O)c2c1C(=O)c1ccccc1C2=O`, the IC50 is > 10 µg/mL.

Take `COc1ccc(NCCCCCNC(C)=O)c2c1C(=O)c1ccccc1C2=O`: the IC50 was 9 µg/mL (≈ 23.7 µM). Under `COc1ccc(NCCCCNC(=O)OCc2ccccc2)c2c1C(=O)c1ccccc1C2=O` stands > 10 µg/mL; under `CN(C)CCCNc1ccc(NCCCCNC(=O)OCc2ccccc2)c2c1C(=O)c1ccccc1C2=O`, 0.29 µg/mL (≈ 0.549 µM). Regarding `COc1ccc(NCCCCNC(C)=O)c2c1C(=O)c1ccccc1C2=O`, the IC50 is > 10 µg/mL. Then `CN(C)CCNc1ccc(NCCCCN)c2c1C(=O)c1ccccc1C2=O`, with 0.0045 µg/mL (≈ 0.0118 µM); and `CC(=O)NCCCCNc1ccc(NCCN(C)C)c2c1C(=O)c1ccccc1C2=O`, with 0.03 µg/mL (≈ 0.071 µM); and `COc1ccc(NCCCCN)c2c1C(=O)c1ccccc1C2=O`, with 1.8 µg/mL (≈ 5.55 µM). Under `COc1ccc(NCCN)c2c1C(=O)c1ccccc1C2=O` stands 2.5 µg/mL (≈ 8.44 µM); under `CC(=O)NCCCNc1ccc(NCCN(C)C)c2c1C(=O)c1ccccc1C2=O`, 0.4 µg/mL (≈ 0.979 µM). Consider `CN(C)CCCNc1ccc(NCCCCN)c2c1C(=O)c1ccccc1C2=O`, for which the IC50 was 0.18 µg/mL (≈ 0.456 µM). Then `CC(=O)NCCCCCNc1ccc(NCCN(C)C)c2c1C(=O)c1ccccc1C2=O`, with 2.3 µg/mL (≈ 5.27 µM); and `CN(C)CCNc1ccc(NCCCCNC(=O)OCc2ccccc2)c2c1C(=O)c1ccccc1C2=O`, with 0.88 µg/mL (≈ 1.71 µM). Then `CN(C)CCNc1ccc(NCCCN)c2c1C(=O)c1ccccc1C2=O`, with 0.05 µg/mL (≈ 0.136 µM). Under `COc1ccc(NCCCN)c2c1C(=O)c1ccccc1C2=O` stands 2.8 µg/mL (≈ 9.02 µM); under `COc1ccc(NCCCNC(C)=O)c2c1C(=O)c1ccccc1C2=O`, > 10 µg/mL; under `CC(=O)NCCNc1ccc(NCCN(C)C)c2c1C(=O)c1ccccc1C2=O`, 2.05 µg/mL (≈ 5.2 µM).
